# Results: publication PMC5006629 (Chemical & pharmaceutical bulletin, 2013)
# Read-outs that look alike come from different tables or passages of the source.
# How the values were obtained:
# [1] = test system: human HT-29 colon tumor cell line; test: HT-29 tumor cell growth inhibition; format: cell-based
# In short: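 Human HT-29 colon tumour cells. Two-stage screen: test compounds first tested at one concentration in triplicate for % growth inhibition.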
# [2] = molecular target: PDE3B (Homo sapiens, UniProt Q13370); format: biochemical
# Chain of PDE3B (Q13370 whole entry): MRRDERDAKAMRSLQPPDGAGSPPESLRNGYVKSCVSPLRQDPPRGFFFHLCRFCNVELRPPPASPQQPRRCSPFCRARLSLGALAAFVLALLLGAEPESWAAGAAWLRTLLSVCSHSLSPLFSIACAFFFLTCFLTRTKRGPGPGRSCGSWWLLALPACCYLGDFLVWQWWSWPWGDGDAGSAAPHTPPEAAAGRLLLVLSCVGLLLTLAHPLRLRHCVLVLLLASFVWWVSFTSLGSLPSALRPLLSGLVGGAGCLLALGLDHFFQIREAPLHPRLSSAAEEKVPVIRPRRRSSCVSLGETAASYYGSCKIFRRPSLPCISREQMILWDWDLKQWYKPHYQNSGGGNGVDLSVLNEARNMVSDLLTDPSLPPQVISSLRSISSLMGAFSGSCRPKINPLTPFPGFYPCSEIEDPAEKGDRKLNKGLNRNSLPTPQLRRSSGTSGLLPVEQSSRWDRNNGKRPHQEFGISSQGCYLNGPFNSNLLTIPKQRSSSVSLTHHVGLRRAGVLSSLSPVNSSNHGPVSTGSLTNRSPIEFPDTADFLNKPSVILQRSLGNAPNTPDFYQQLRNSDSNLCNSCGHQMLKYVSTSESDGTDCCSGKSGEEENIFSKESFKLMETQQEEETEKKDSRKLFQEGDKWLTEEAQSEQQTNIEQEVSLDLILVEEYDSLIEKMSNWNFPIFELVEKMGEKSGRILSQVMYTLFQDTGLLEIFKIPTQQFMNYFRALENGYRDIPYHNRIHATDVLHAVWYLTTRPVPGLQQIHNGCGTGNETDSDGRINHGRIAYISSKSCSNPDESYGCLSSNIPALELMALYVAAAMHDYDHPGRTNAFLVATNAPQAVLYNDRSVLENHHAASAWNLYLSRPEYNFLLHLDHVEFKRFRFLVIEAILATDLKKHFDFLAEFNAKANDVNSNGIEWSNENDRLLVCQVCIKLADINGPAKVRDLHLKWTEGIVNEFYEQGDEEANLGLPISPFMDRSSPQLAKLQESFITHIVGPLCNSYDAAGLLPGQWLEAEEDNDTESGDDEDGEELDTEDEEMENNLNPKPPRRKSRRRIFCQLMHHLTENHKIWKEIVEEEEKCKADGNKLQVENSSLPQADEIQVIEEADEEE
# [3] = Homo sapiens, HT-29, read-out: HT-29 growth inhibition: IC50
# [4] = PDE3 inhibition IC50, cGMP, substrate cGMP
# [5] = read-out: % PDE3 inhibition at 50 μM, cAMP, substrate cAMP, 50 μM
# [6] = read-out: % PDE3 inhibition at 50 μM, cGMP, substrate cGMP, 50 μM
# [7] = PDE3 inhibition IC50, cAMP, substrate cAMP
"IC50 [1, 3] [µM]","IC50 [2, 4] [µM]","inhibition at 50 µM [2, 5] [%]","inhibition at 50 µM [2, 6] [%]",PDE3 inhibition with cAMP as substrate (in words) ([2]; substrate cAMP),"IC50 [2, 7] [µM]","IC50 ([1]; read-out: HT-29 growth inhibition: IC50, HT-29 colorectal cancer cell line, 10 concentrations) [µM]","% PDE3 inhibition at 50 μM, cAMP ([2]; substrate cAMP, 50 μM) [%]","% PDE3 inhibition at 50 μM, cGMP ([2]; substrate cGMP, 50 μM) [%]",Compound,"HT-29 growth inhibition: % Growth inhibition at 50 μM ([1]; HT-29 colorectal cancer cell line, 50 μM, triplicate) [%]","induction of apoptosis to the HT-29 cell line (in words) ([1]; HT-29 cell line, positive control)"
18.3,10.9,48,85,did not inhibit PDE3,–,–,–,–,"CCOc1ccccc1-c1cc(-c2cccc(Br)c2)nc2ncnc(N)c12 [Compound 6, 7-(3-Bromophenyl)-5-(2-ethoxyphenyl)pyrido[2,3-d]pyrimidin-4-amine]",–,–
–,4,≤ 50,105,–,–,–,–,–,"COc1ccccc1-c1cc(-c2cccc(Br)c2)nc(N)c1C#N [Compound 1, 2-Amino-6-(3-bromophenyl)-4-(2-methoxyphenyl)nicotinonitrile]",–,–
1.34,10.8,62,78.6,–,24.2,–,–,–,"COc1ccccc1-c1cc(-c2cccc(Br)c2)nc2nc[nH]c(=O)c12 [Compound 7, 7-(3-Bromophenyl)-5-(2-methoxyphenyl)pyrido[2,3-d]pyrimidin-4(3H)-one]",–,–
–,–,–,–,–,–,15.5,70,72,"6-(2-Bromophenyl)-4-(2-ethoxyphenyl)-2-oxo-1,2-dihydropyridine-3-carbonitrile [Compound 4]",68,–
32,13.4,55,85,–,35.6,–,–,–,"COc1ccccc1-c1cc(-c2ccc(-c3ccc(Br)cc3)cc2)nc(N)c1C#N [Compound 3, 2-Amino-6-(4′-bromobiphenyl-4-yl)-4-(2-methoxyphenyl)nicotinonitrile]",–,–
43,–,–,≤ 50,–,–,–,–,–,"CCOc1ccccc1-c1cc(-c2cccc(Br)c2)nc(N)c1C#N [Compound 2, 2-Amino-6-(3-bromophenyl)-4-(2-ethoxyphenyl)nicotinonitrile]",–,–
> 50,–,77,95,–,–,–,–,–,"Cc1[nH]c(=O)c(C#N)cc1-c1ccncc1 [Milrinone, reference compound]",–,inactivity
10.4,10.5,77,75,–,6.2,–,–,–,"N#Cc1c(-c2ccccc2Cl)cc(-c2ccccc2Br)[nH]c1=O [Compound 5, 6-(2-Bromophenyl)-4-(2-chlorophenyl)-2-oxo-1,2-dihydropyridine-3-carbonitrile]",–,–
